Peptide text beside a SMILES is read from it. * marks the point of attachment. Cbz = O=C(OCc1ccccc1)*; CH2F = FC*
Tests used:
LC3-II = experiment: Western blotting for LC3 in WM266–4 cells; format: cell-based, human
Summary of the method: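 1 × 10^6 cells seeded (WM266–4 in E-MEM, M14 in RPMI-1640; + 10% FBS) in 6 cm plates. Test compound at various doses and times; controls rapamycin 10 μM + chloroquine 5 μM, staurosporine 1 μM. Lysates blotted with polyclonal LC3 A/B antibody (1:1000); bands normalised to β-actin, as fold of untreated; n=3.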

cleaved lamin A/C = experiment: Western blotting for Lamin A/C in WM266–4 cells; format: cell-based, human; settings: LY294002 10 μM, 2155–14 100 μM
Summary of the method: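 WM266–4 cells (1 × 10^6, E-MEM + 10% FBS, 6 cm plates) pre-treated after 24 h with caspase inhibitors for 3 h or autophagy inhibitors (LY294002 10 μM, hydroxychloroquine) for 1 h. Test compound given at various doses and times, with or without inhibitors; controls staurosporine 1 μM, rapamycin 10 μM + chloroquine 5 μM. Lysates blotted with polyclonal lamin A/C antibody (1:1000).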

WM266–4 = experiment: Cell viability assay; format: cell-based, human; settings: for WM266–4 viability, inhibitor alone: 50 μM inhibitor, 72 h
sXBP1 = experiment: ER stress assay; format: cell-based, human; settings: 60 μM STF-83010 pre-treatment 3 h
Summary of the method: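 WM266–4 cells (0.2 × 10^6, E-MEM + 10% FBS, 24-well) pre-treated 24 h after seeding with 60 μM STF-83010 or vehicle for 3 h. RNA extracted with TRI reagent; amplified products run on 2% agarose with GelGreen and quantified. sXBP-1 expressed as % of total XBP-1 (sXBP-1 + XBP-1).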

metastatic melanoma = settings: BRAF-mutant metastatic melanoma; cited from earlier work
PC-3 cells = settings: read-out: IC50, apoptotic cell death of PC-3 cells; cited from earlier work
WM266–4 cells = experiment: Annexin V flow cytometry assay; format: cell-based, human; settings: 4 h, staurosporine 1 μM
Summary of the method: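 WM266–4 cells (1,000,000/flask, EMEM + 10% FBS + 1% pen/strep) adhered overnight. 24 h after plating, optional 2 h pre-treatment with Z-VAD-FMK 10 μM. Test compound 100 μM or staurosporine 1 μM (control) for 4, 24 and 48 h. Adherent plus floating cells pooled, Annexin V-FITC stained, and viable, necrotic, early and late apoptotic cells counted by flow cytometry.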

WM115 = experiment: Cell viability assay; format: cell-based; settings: Homo sapiens, WM-115, 72 h, read-out: IC50, viability WM115 (F)
SKMEL2 = experiment: Cell viability assay; format: cell-based; settings: Homo sapiens, SK-MEL-2, 72 h, read-out: IC50, viability SKMEL2 (M)
Summary of the method: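 Cells plated in 384-well format. Test compound as a 10-point 1:3 dilution series prepared from 300 μM; dabrafenib as assay control. Incubated 72 h at 37 °C, 5% CO2. CellTiter-Glo added for 15 min at room temperature; luminescence read. Viability normalised to media-only (0%) and DMSO-treated cells (100%). S/B, CV and Z′ computed per plate.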

SKMEL28 = settings: read-out: IC50, viability SKMEL28; V600E BRAF/R24C CDK4 primary; cited from earlier work
M14 = experiment: Cell viability assay; format: cell-based; settings: Homo sapiens, M14, 72 h, read-out: IC50, viability M14 (M)

In the case of `O=c1cc(N2CCOCC2)oc2c(-c3ccccc3)cccc12` [LY294002], the “LC3-II levels, fold of untreated control” value (LC3-II; LY294002 10 μM alone) is reported as 20 fold, the “LC3-II levels, fold of untreated control” value (LC3-II; combination of LY294002 10 μM and 2155–14 100 μM) is reported as ~ 40 fold and the “effect of pre-treatment on cleaved lamin A/C levels in cells treated with 2155–14” value (cleaved lamin A/C) is reported as “no effect”.

With `CC(C)[C@H](NC(=O)OCc1ccccc1)C(=O)N[C@H](C=O)Cc1ccccc1` [MDL-28170] (Cbz-Val-Phe-aldehyde) the “WM266–4 viability 24 h after addition of 2155–14, inhibitor pre-incubation” value (WM266–4; caspase inhibitors 10 μM, calpain inhibitors 25 μM, 2155–14 100 μM) was “further decreased cell viability”.

For `O=S(=O)(N=Cc1c(O)ccc2ccccc12)c1cccs1` [STF-83010], the “effect on sXBP1 formation by 2155–14” value (sXBP1) was “inhibited”.

In the case of `CC(C)(C)c1nc(-c2cccc(NS(=O)(=O)c3c(F)cccc3F)c2F)c(-c2ccnc(N)n2)s1` [dabrafenib], the “median progression-free survival (PFS)” value (metastatic melanoma) is listed as 6.9 months.

In the case of `O=c1c(O)c(-c2ccc(O)c(O)c2)oc2cc(O)cc(O)c12` [quercetin], the IC50 (PC-3 cells) is given as 100 µM.

For `CN[C@@H]1C[C@H]2O[C@@](C)([C@@H]1OC)n1c3ccccc3c3c4c(c5c6ccccc6n2c5c31)C(=O)NC4` [staurosporine], the apoptosis detection (WM266–4 cells) was “apoptosis was detected”.

`CCCS(=O)(=O)Nc1ccc(F)c(C(=O)c2c[nH]c3ncc(-c4ccc(Cl)cc4)cc23)c1F` [vemurafenib] showed an IC50 (WM115) of 5 ± 0.9 µM, an IC50 (SKMEL2) of 1.4e-06 ± 7e-07 M and an IC50 (WM266–4; Homo sapiens, WM 266-4, 72 h, read-out: IC50, viability WM266–4 (F)) of 3 ± 0.4 µM. For the same compound, the “median progression-free survival (PFS)” value (metastatic melanoma) was 6.9 months, the IC50 (SKMEL28) was 4.6 µM and the IC50 (M14) was 1e-06 ± 2e-07 M.

In the case of Cbz-Val-Ala-Asp-CH2F, the “WM266–4 viability, inhibitor alone” value (WM266–4) is reported as “completely inhibited cell viability”.

With “Z-IETD-FMK: selective caspase 8 inhibitor” the “WM266–4 viability, inhibitor alone” value (WM266–4) was “completely inhibited cell viability” and the “WM266–4 cells viable, 2155–14 in combination with inhibitor” value (WM266–4; 48 h, 2155–14 100 μM, caspase inhibitors 10 μM, calpain inhibitor 25 μM) was 25%.

— article PMC6990463 (Cellular physiology and biochemistry : international …, 2019)
